Non-standard residues stand in square brackets, D forms with d. Residues, ends and D or L forms follow the SMILES beside them. *: point of attachment. Dolaproine = CO[C@@H]([C@@H]1CCCN1)[C@@H](C)C(=O)O; Dil = CC[C@H](C)[C@H](NC)[C@@H](CC(=O)O)OC; Doe = c1ccc(C[C@H](N*)c2nccs2)cc1; X1 = C[C@@H](N*)[C@@H](O)c1ccccc1; NMeV = CN[C@H](C(=O)O)C(C)C; NMeA = CN[C@@H](C)C(=O)O; NMeAib = CNC(C)(C)C(=O)O; Ac5c = NC1(C(=O)O)CCCC1; Ac3c = NC1(C(=O)O)CC1; Aib = CC(C)(N)C(=O)O; Sar = CNCC(=O)O
Tests used:
BT-474 = assay: Cytotoxicity against human BT474 cells assessed as cell viability incubated fore 4 days by MTS assay; type: functional; settings: BT-474, 96 h
Method in brief: (§1)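 Cells seeded at low density in 96-well plates, dosed next day with 3-fold serial dilutions at 10 concentrations in duplicate. Incubated 4 days at 37C/5% CO2. Viability read by MTS reagent (1.5 h), absorbance at 490 nm. Four-parameter logistic fit. Reported as arithmetic mean GI50 (nM) with standard deviation over n individual runs, each run a duplicate readout.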

MDA-MB-361 = assay: Cytotoxicity against human MDA-MB-361 cells assessed as cell viability incubated fore 4 days by MTS assay; type: functional; settings: MDA-MB-361, 96 h; method in brief: as §1
NCI-N87 = assay: Cytotoxicity against human NCI-N87 cells assessed as cell viability incubated fore 4 days by MTS assay; type: functional; settings: NCI-N87, 96 h; method in brief: as §1
[1] = AUCt in Han Wistar rat at 20 ug/kg, iv by LC-MS/MS analysis; type: ADME, organism-based; settings: plasma, 0.02 mg/kg
Method in brief: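 Male Wistar Han rats (n = 3) received a single IV dose of 20 µg/kg. Serum/plasma concentrations were measured by LC-MS/MS. AUCt was taken from time zero to the last measurable concentration. Values are reported as mean ±.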

[2] = Volume of distribution at steady state in Han Wistar rat at 20 ug/kg, iv by LC-MS/MS analysis; type: ADME, organism-based; settings: in vivo, 0.02 mg/kg, read-out: Vdss
Method in brief: (§2)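 Male Wistar Han rats (n = 3), single IV dose of 20 µg/kg. Plasma levels by LC-MS/MS. Cmax, Tmax, AUCt (zero to last measurable concentration), systemic serum clearance, Vss and terminal t1/2 given as mean ± spread.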

[3] = Half life in Han Wistar rat at 20 ug/kg, iv by LC-MS/MS analysis; type: ADME, organism-based; settings: in vivo, 0.02 mg/kg; method in brief: as §2
[4] = Clearance in Han Wistar rat at 20 ug/kg, iv by LC-MS/MS analysis; type: ADME, organism-based; settings: in vivo, 0.02 mg/kg; method in brief: as §2
[5] = Fraction unbound in monkey plasma at 0.1 uM; type: ADME, cell-free, Macaca mulatta; settings: rhesus monkey
Method in brief: (§3)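 Plasma protein binding measured at 0.1 uM in monkey, rat and human plasma. Reported as fraction unbound.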

[6] = Fraction unbound in rat plasma at 0.1 uM; type: ADME, cell-free; method in brief: as §3
[7] = Fraction unbound in human plasma at 0.1 uM; type: ADME, cell-free; method in brief: as §3
[8] = Drug recovery in Han Wistar rat urine at 36 ug/kg, iv bolus dose; type: ADME, organism-based; settings: 0.036 mg/kg, read-out: Drug recovery
Method in brief: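 Single IV bolus of 36 µg/kg. Fraction of dose recovered in urine (Wistar Han rats, n = 3) and in bile (Sprague-Dawley rats, n = 3).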

[9] = Drug recovery in Han Wistar rat bile at 36 ug/kg, iv bolus dose; type: ADME, organism-based; settings: 0.036 mg/kg, read-out: Drug recovery
[10] = Drug metabolism in human liver S9 fraction assessed as formation of NADPH-dependent oxidative metabolites; type: ADME, subcellular
[11] = Drug metabolism in rat liver S9 fraction assessed as formation of NADPH-dependent oxidative metabolites; type: ADME, subcellular
[12] = Drug metabolism in monkey liver S9 fraction assessed as formation of NADPH-dependent oxidative metabolites; type: ADME, subcellular, Macaca mulatta; settings: rhesus monkey
[13] = Drug metabolism in human liver S9 fraction assessed as formation of amide hydrolysis products; type: ADME, subcellular
[14] = Drug metabolism in rat liver S9 fraction assessed as formation of amide hydrolysis products; type: ADME, subcellular
[15] = Drug metabolism in monkey liver S9 fraction assessed as formation of amide hydrolysis products; type: ADME, subcellular, Macaca mulatta; settings: rhesus monkey
[16] = Drug metabolism in human liver S9 fraction assessed as formation of glucuronide conjugates; type: ADME, subcellular
[17] = Drug metabolism in rat liver S9 fraction assessed as formation of glucuronide conjugates; type: ADME, subcellular
[18] = Drug metabolism in monkey liver S9 fraction assessed as formation of glucuronide conjugates; type: ADME, subcellular, Macaca mulatta; settings: rhesus monkey
Cytochrome P450 3A4 = Cytochrome P450 3A4 (Homo sapiens, UniProt P08684); assay: Drug metabolism assessed as human recombinant CYP3A4-mediated hydroxylation occurring on N-terminus; type: ADME; settings: recombinant enzyme
[19] = Apparent intrinsic clearance in human liver microsomes at 1 uM; type: ADME; settings: read-out: CLH(app)
Method in brief: (§4)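 Apparent intrinsic clearance measured at 1 μM substrate in human liver microsomes (μl/min/mg) and in human hepatocytes (μl/min/million cells).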

Hepatocyte = assay: Apparent intrinsic clearance in human liver hepatocytes at 1 uM; type: ADME, cell-based; method in brief: as §4
[20] = Cmax in Han Wistar rat at 20 ug/kg, iv by LC-MS/MS analysis; type: ADME, organism-based; design: dose 20 ug/kg, route intravenous; settings: in vivo, 0.02 mg/kg; method in brief: as §2
[21] = Tmax in Han Wistar rat at 20 ug/kg, iv by LC-MS/MS analysis; type: ADME, organism-based; settings: in vivo, 0.02 mg/kg; method in brief: as §2

Cytochrome P450 3A4, sequence (P08684 whole entry): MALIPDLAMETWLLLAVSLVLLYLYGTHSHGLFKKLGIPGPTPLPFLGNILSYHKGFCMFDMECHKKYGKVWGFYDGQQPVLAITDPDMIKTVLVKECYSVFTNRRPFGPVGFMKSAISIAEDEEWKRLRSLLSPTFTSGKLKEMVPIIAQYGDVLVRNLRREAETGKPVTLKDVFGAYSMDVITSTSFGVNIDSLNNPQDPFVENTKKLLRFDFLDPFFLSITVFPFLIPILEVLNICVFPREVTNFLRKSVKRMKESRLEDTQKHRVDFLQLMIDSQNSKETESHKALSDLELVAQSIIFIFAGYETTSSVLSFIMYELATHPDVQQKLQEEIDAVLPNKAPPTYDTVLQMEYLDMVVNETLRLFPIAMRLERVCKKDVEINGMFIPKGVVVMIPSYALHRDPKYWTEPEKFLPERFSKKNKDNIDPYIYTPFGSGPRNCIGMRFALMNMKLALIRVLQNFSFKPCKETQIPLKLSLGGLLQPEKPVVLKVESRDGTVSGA

## CC[C@H](C)[C@@H]([C@@H](CC(=O)N1CCC[C@H]1[C@H](OC)[C@@H](C)C(=O)N[C@@H](Cc1ccccc1)c1nccs1)OC)N(C)C(=O)[C@@H](NC(=O)[C@@H](N)C(C)C)C(C)C (H-VV[Dil][Dolaproine]-Doe)
BT-474
  GI50: 5.3 nM
MDA-MB-361
  GI50: 9 nM
NCI-N87
  GI50: 10 nM

## CC[C@H](C)[C@@H]([C@@H](CC(=O)N1CCC[C@H]1[C@H](OC)[C@@H](C)C(=O)N[C@@H](Cc1ccccc1)c1nccs1)OC)N(C)C(=O)[C@@H](NC(=O)C1(N)CC1)C(C)C (H-[Ac3c]V[Dil][Dolaproine]-Doe)
BT-474
  GI50: 2.9 nM
MDA-MB-361
  GI50: 5.6 nM
NCI-N87
  GI50: 6.4 nM

## CC[C@H](C)[C@@H]([C@@H](CC(=O)N1CCC[C@H]1[C@H](OC)[C@@H](C)C(=O)N[C@@H](Cc1ccccc1)c1nccs1)OC)N(C)C(=O)[C@@H](NC(=O)C1(N)CCCC1)C(C)C (H-[Ac5c]V[Dil][Dolaproine]-Doe)
BT-474
  GI50: 0.28 nM
MDA-MB-361
  GI50: 0.35 nM
NCI-N87
  GI50: 0.33 nM

## CC[C@H](C)[C@@H]([C@@H](CC(=O)N1CCC[C@H]1[C@H](OC)[C@@H](C)C(=O)N[C@@H](Cc1ccccc1)c1nccs1)OC)N(C)C(=O)[C@@H](NC(=O)C(C)(C)N)C(C)C (H-[Aib]V[Dil][Dolaproine]-Doe)
[1]
  AUC(0-t): 4.51 ng·h/mL
[2]
  Vd: 14.7 L/kg
[3]
  half-life: 5.85 h
[4]
  clearance: 70 mL/min/kg
[5]
  fraction unbound at 0.1 µM: 0.24
[6]
  fraction unbound at 0.1 µM: 0.1
[7]
  fraction unbound at 0.1 µM: 0.07
[8]
  dose excreted: 8%
[9]
  dose excreted: 4%
[10]
  Drug metabolism: metabolite_detected
[11]
  Drug metabolism: metabolite_detected
[12]
  Drug metabolism: metabolite_detected
[13]
  Drug metabolism: metabolite_notdetected
[14]
  Drug metabolism: metabolite_notdetected
[15]
  Drug metabolism: metabolite_notdetected
[16]
  Drug metabolism: metabolite_notdetected
[17]
  Drug metabolism: metabolite_notdetected
[18]
  Drug metabolism: metabolite_notdetected
Cytochrome P450 3A4
  Drug metabolism: metabolite_detected
BT-474
  GI50: 0.26 nM
MDA-MB-361
  GI50: 0.19 nM
NCI-N87
  GI50: 0.27 nM
[19]
  microsomal CLint at 1 µM: 84 µL/min/mg
Hepatocyte
  CLH(app): 21 µL/min/mg
[20]
  Cmax: 19.4 ng/mL
[21]
  Tmax: 8.4 min

## CC[C@H](C)[C@@H]([C@@H](CC(=O)N1CCC[C@H]1[C@H](OC)[C@@H](C)C(=O)N[C@@H](Cc1ccccc1)c1nccs1)OC)N(C)C(=O)[C@@H](NC(=O)[C@H](C)NC)C(C)C (H-[NMeA]V[Dil][Dolaproine]-Doe)
BT-474
  GI50: 0.23 nM
MDA-MB-361
  GI50: 0.25 nM
NCI-N87
  GI50: 0.42 nM

## CC[C@H](C)[C@@H]([C@@H](CC(=O)N1CCC[C@H]1[C@H](OC)[C@@H](C)C(=O)N[C@@H](Cc1ccccc1)c1nccs1)OC)N(C)C(=O)[C@@H](NC(=O)C(C)(C)NC)C(C)C (H-[NMeAib]V[Dil][Dolaproine]-Doe)
BT-474
  GI50: 0.045 nM
MDA-MB-361
  GI50: 0.076 nM
NCI-N87
  GI50: 0.12 nM

## CC[C@H](C)[C@@H]([C@@H](CC(=O)N1CCC[C@H]1[C@H](OC)[C@@H](C)C(=O)N[C@@H](Cc1ccccc1)c1nccs1)OC)N(C)C(=O)[C@@H](NC(=O)[C@@H](NC)C(C)C)C(C)C (H-[NMeV]V[Dil][Dolaproine]-Doe)
BT-474
  GI50: 0.12 nM
MDA-MB-361
  GI50: 0.09 nM
NCI-N87
  GI50: 0.3 nM
[19]
  microsomal CLint at 1 µM: 48 µL/min/mg
Hepatocyte
  CLH(app): 11 µL/min/mg

## CC[C@H](C)[C@@H]([C@@H](CC(=O)N1CCC[C@H]1[C@H](OC)[C@@H](C)C(=O)N[C@H](C)[C@@H](O)c1ccccc1)OC)N(C)C(=O)[C@@H](NC(=O)[C@@H](NC)C(C)C)C(C)C (H-[NMeV]V[Dil][Dolaproine]-X1)
BT-474
  GI50: 0.22 nM
MDA-MB-361
  GI50: 0.49 nM
NCI-N87
  GI50: 0.54 nM
[19]
  microsomal CLint at 1 µM: 24 µL/min/mg
Hepatocyte
  CLH(app): 3 µL/min/mg

## CC[C@H](C)[C@@H]([C@@H](CC(=O)N1CCC[C@H]1[C@H](OC)[C@@H](C)C(=O)N[C@@H](Cc1ccccc1)c1nccs1)OC)N(C)C(=O)[C@@H](NC(=O)CNC)C(C)C (H-[Sar]V[Dil][Dolaproine]-Doe)
BT-474
  GI50: 0.49 nM
MDA-MB-361
  GI50: 0.69 nM
NCI-N87
  GI50: 1.2 nM

— ChEMBL document CHEMBL3352038, “Discovery of cytotoxic dolastatin 10 analogues with N-terminal modifications” (J Med Chem, 2014)
